Data published in ChEMBL document CHEMBL1139833, “Synthesis and metabotropic glutamate receptor activity of S-oxidized variants of (-)-4-amino-2-thiabicyclo-[3.1.0]hexane-4,6-dicarboxylate: identification of potent, selective, and orally bioavailable agonists for mGlu2/3 receptors” (J Med Chem, 2007).
Calls of active or inactive are those of the source. No cut-off for these calls is given here.

Tests used:
[1] = biological target: Metabotropic glutamate receptor 1 (Homo sapiens) (UniProt Q13255); experiment: Agonist activity at human mGluR1a assessed as effect on cAMP production in RGT cells upto 100 uM; type: functional, cell-based
Chain of Metabotropic glutamate receptor 1 (Homo sapiens) (Q13255 19-1194 limits assumed): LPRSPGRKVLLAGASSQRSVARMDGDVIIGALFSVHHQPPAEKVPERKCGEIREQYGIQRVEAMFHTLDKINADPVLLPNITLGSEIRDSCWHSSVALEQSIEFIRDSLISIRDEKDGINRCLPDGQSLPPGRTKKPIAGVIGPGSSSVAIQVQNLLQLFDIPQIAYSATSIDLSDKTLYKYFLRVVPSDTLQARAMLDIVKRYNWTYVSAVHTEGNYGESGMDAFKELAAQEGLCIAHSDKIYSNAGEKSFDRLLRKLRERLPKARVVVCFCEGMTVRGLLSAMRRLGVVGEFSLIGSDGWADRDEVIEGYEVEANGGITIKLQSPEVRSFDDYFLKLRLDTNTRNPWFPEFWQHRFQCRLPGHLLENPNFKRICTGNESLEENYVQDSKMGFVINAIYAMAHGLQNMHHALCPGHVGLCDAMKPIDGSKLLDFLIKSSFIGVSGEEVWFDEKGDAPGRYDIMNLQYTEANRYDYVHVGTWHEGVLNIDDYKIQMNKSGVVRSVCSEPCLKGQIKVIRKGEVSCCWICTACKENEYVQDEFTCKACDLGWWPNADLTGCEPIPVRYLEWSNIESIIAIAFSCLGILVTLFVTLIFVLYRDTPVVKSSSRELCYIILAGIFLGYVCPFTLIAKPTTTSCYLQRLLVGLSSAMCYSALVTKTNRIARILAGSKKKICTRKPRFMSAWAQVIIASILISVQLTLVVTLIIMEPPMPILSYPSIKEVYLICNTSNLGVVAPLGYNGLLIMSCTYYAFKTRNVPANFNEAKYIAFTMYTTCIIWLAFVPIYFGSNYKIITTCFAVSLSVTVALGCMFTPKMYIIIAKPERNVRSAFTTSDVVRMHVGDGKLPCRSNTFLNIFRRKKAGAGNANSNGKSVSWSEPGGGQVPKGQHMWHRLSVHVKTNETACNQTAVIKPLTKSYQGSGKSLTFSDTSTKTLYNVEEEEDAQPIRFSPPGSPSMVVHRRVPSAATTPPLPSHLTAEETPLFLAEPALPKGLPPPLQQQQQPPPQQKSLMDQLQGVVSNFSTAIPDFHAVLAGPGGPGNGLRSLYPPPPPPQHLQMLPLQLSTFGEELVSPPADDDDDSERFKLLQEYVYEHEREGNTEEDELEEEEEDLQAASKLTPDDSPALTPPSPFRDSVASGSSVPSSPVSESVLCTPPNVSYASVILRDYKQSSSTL
Outline: (§1)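 Compounds were tested at concentrations up to 100 µM for agonist or antagonist effects. Assays used RGT cells, which are AV12-664 cells coexpressing GLAST and recombinant human mGlu1a, mGlu5a, mGlu4a or mGlu7a.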

[2] = biological target: Metabotropic glutamate receptor 5 (Homo sapiens) (UniProt P41594); experiment: Agonist activity at human mGluR5a assessed as effect on cAMP production in RGT cells upto 100 uM; type: functional, cell-based; outline: as §1
Chain of Metabotropic glutamate receptor 5 (Homo sapiens) (P41594 21-1212 limits assumed): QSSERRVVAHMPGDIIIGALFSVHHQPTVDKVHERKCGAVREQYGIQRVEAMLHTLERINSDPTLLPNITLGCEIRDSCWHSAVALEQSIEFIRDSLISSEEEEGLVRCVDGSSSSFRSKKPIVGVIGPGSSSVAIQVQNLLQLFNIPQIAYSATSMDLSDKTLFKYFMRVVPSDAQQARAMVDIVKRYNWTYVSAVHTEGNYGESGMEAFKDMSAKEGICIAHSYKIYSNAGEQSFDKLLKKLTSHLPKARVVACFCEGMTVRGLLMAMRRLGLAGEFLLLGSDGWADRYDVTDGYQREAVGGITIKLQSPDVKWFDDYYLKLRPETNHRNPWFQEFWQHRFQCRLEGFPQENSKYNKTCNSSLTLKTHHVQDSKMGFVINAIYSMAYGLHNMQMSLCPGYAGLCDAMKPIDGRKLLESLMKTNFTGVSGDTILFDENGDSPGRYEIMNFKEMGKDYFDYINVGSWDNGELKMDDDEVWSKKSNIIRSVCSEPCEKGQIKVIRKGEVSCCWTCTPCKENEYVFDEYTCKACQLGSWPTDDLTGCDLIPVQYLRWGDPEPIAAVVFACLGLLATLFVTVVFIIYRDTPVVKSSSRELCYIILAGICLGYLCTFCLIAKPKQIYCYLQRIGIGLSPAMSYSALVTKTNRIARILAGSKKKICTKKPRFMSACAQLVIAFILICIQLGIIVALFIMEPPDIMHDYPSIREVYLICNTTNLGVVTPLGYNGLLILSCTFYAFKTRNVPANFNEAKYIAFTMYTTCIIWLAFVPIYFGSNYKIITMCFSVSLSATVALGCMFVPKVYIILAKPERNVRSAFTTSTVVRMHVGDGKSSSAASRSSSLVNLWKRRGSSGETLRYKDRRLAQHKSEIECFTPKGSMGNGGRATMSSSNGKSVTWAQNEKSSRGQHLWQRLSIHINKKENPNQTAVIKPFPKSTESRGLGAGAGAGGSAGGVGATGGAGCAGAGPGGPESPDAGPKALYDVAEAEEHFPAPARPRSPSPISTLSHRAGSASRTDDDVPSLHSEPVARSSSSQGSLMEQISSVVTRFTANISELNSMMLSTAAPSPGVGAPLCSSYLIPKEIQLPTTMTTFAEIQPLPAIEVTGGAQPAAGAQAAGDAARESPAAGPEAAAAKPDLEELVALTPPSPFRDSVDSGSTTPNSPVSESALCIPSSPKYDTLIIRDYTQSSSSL

[3] = biological target: Metabotropic glutamate receptor 4 (Homo sapiens) (UniProt Q14833); experiment: Agonist activity at human mGluR4a assessed as effect on cAMP production in RGT cells upto 100 uM; type: functional, cell-based; outline: as §1
Chain of Metabotropic glutamate receptor 4 (Homo sapiens) (Q14833 whole entry): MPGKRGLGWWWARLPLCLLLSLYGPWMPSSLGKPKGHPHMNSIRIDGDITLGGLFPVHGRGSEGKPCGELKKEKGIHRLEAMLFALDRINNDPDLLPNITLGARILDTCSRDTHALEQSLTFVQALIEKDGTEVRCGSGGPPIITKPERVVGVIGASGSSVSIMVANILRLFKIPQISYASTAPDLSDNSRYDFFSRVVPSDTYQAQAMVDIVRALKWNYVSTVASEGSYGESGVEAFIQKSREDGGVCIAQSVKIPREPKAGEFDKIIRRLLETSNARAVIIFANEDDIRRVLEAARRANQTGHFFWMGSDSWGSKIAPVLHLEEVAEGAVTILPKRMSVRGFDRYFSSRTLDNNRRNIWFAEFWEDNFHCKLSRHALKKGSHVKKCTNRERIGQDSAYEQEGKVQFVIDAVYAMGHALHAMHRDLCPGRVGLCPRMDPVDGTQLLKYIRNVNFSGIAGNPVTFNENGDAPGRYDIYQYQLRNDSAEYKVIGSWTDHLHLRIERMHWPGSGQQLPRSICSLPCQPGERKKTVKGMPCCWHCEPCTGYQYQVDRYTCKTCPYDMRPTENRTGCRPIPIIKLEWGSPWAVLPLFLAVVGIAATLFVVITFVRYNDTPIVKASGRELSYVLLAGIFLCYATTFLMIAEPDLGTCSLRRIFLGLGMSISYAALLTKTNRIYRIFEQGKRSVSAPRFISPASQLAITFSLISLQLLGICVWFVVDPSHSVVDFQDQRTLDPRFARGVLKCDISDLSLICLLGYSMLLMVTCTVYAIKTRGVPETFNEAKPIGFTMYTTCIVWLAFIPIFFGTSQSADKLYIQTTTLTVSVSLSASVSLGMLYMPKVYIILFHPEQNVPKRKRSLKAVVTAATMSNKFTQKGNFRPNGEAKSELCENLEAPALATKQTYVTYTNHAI

[4] = biological target: Metabotropic glutamate receptor 7 (Homo sapiens) (UniProt Q14831); experiment: Agonist activity at human mGluR7a assessed as effect on cAMP production in RGT cells upto 100 uM; type: functional, cell-based; outline: as §1
Chain of Metabotropic glutamate receptor 7 (Homo sapiens) (Q14831 whole entry): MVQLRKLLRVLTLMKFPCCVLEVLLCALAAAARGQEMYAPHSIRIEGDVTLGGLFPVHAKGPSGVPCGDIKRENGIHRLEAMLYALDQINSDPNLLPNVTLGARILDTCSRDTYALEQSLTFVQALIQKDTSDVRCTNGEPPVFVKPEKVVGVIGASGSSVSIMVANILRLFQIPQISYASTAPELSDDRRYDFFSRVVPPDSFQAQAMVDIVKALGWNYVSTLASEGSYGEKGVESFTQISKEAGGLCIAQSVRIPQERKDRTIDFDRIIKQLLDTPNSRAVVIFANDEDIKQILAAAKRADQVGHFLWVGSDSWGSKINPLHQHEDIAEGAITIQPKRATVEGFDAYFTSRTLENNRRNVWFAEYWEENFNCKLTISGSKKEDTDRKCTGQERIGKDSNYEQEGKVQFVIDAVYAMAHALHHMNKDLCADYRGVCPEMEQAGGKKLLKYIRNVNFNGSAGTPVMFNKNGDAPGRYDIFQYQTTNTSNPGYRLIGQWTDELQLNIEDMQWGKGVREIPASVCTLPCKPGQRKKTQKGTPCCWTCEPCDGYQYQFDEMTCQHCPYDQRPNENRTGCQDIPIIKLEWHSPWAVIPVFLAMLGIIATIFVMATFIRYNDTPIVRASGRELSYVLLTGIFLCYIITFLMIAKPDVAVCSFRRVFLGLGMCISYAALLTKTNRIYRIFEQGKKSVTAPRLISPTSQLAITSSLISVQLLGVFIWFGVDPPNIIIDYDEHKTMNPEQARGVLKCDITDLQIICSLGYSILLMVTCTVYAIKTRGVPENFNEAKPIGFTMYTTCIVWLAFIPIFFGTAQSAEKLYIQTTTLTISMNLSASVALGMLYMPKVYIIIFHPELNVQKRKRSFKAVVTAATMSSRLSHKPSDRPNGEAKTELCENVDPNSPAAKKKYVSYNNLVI

[5] = biological target: Metabotropic glutamate receptor 1 (Homo sapiens) (UniProt Q13255); experiment: Antagonist activity against human mGluR1a assessed as effect on cAMP production in RGT cells upto 100 uM; type: functional, cell-based; outline: as §1
[6] = biological target: Metabotropic glutamate receptor 5 (Homo sapiens) (UniProt P41594); experiment: Antagonist activity against human mGluR5a assessed as effect on cAMP production in RGT cells upto 100 uM; type: functional, cell-based; outline: as §1
[7] = biological target: Metabotropic glutamate receptor 4 (Homo sapiens) (UniProt Q14833); experiment: Antagonist activity against human mGluR4a assessed as effect on cAMP production in RGT cells upto 100 uM; type: functional, cell-based; outline: as §1
[8] = biological target: Metabotropic glutamate receptor 7 (Homo sapiens) (UniProt Q14831); experiment: Antagonist activity against human mGluR7a assessed as effect on cAMP production in RGT cells upto 100 uM; type: functional, cell-based; outline: as §1
[9] = biological target: T1, Metabotropic glutamate receptor 3 (Homo sapiens, UniProt Q14832); experiment: Agonist activity at human mGluR3 assessed as effect on cAMP production in RGT cells; type: functional, cell-based
T1 sequence (Q14832 whole entry): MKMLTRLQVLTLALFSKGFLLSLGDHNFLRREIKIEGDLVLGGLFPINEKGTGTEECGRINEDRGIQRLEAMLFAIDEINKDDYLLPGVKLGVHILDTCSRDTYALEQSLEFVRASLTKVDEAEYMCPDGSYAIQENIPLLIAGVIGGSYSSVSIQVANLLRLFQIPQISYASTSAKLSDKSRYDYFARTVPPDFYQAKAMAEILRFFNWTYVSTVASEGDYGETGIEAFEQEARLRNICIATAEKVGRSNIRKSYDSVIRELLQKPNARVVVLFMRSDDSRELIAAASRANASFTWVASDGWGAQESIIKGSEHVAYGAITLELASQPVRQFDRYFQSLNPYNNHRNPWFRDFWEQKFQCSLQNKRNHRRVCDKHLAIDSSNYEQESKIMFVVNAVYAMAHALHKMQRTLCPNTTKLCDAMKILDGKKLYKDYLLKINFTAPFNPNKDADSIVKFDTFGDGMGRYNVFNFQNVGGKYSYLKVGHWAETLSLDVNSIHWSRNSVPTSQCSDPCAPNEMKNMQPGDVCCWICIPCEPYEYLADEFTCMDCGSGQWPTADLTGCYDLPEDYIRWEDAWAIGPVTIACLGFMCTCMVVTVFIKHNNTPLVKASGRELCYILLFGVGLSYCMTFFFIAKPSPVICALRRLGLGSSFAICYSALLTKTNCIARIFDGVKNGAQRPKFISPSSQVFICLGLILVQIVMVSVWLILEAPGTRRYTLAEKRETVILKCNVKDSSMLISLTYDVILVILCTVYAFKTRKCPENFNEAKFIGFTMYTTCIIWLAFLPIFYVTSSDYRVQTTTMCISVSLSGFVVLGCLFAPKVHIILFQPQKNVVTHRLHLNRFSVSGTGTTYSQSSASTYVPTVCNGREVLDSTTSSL
Outline: (§2)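 cAMP second-messenger responses measured in RGT cells. These are non-neuronal AV12-664 cells coexpressing the glutamate transporter GLAST, to minimize glutamate activity, plus the recombinant human receptor (mGlu2, mGlu3 or mGlu8). Agonist EC50 determined.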

[10] = biological target: T1, Metabotropic glutamate receptor 3; experiment: Displacement of [3H]LY341495 from human recombinant mGluR3 in RGT cells; type: cell-based
Outline: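 Radioligand binding on membranes carrying recombinant human mGlu2 or mGlu3, displacing the antagonist [3H]LY341495. Ki was calculated from IC50 by the Cheng-Prusoff equation. Values are the mean of at least three separate experiments.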

[11] = biological target: Metabotropic glutamate receptor 2 (Homo sapiens, UniProt Q14416); experiment: Agonist activity at human mGluR2 assessed as effect on cAMP production in RGT cells; type: functional, cell-based; outline: as §2
Rattus norvegicus [12] = experiment: Plasma concentration in Fischer 344 rat at 10 mg/kg, po after 0.5 hrs; type: ADME, organism-based; parameters: dose 10 mg/kg, route oral; settings: in vivo
Outline: (§3)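 Plasma levels in fasted male Fischer 344 rats after a 10 mg/kg oral dose in pH 7 water (NaOH), quantified by positive-ion electrospray LC/MS/MS. Main protocol sampled at 0.08/0.25–24 h, n=3 rats per time point. A variant oral-only arm used n=6 rats with samples at 0.5, 1, 2, 3, 4 and 6 h.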

Rattus norvegicus [13] = experiment: Plasma concentration in Fischer 344 rat at 10 mg/kg, po after 1 hrs; type: ADME, organism-based; parameters: dose 10 mg/kg, route oral; settings: in vivo; outline: as §3
Rattus norvegicus [14] = experiment: Plasma concentration in Fischer 344 rat at 10 mg/kg, po after 2 hrs; type: ADME, organism-based; parameters: dose 10 mg/kg, route oral; settings: in vivo; outline: as §3
Rattus norvegicus [15] = experiment: Plasma concentration in Fischer 344 rat at 10 mg/kg, po after 3 hrs; type: ADME, organism-based; parameters: dose 10 mg/kg, route oral; settings: in vivo; outline: as §3
Rattus norvegicus [16] = experiment: Plasma concentration in Fischer 344 rat at 10 mg/kg, po after 4 hrs; type: ADME, organism-based; parameters: dose 10 mg/kg, route oral; settings: in vivo; outline: as §3
Rattus norvegicus [17] = experiment: Plasma concentration in Fischer 344 rat at 10 mg/kg, po after 6 hrs; type: ADME, organism-based; parameters: dose 10 mg/kg, route oral; settings: in vivo; outline: as §3
[18] = Plasma concentration in Fischer 344 rat at 10 mg/kg, po after 8 hrs; type: ADME, organism-based; parameters: dose 10 mg/kg, route oral; outline: as §3
[19] = Plasma concentration in Fischer 344 rat at 10 mg/kg, po after 16 hrs; type: ADME, organism-based; parameters: dose 10 mg/kg, route oral; outline: as §3
[20] = Plasma concentration in rat at 10 mg/kg, po after 24 hrs; type: ADME, organism-based; parameters: dose 10 mg/kg, route oral; outline: as §3
Rattus norvegicus [21] = experiment: Reduction of PCP-induced ambulations in Sprague-Dawley rat at 3 mg/kg, po; type: functional; parameters: scale not given: the % may be the effect or the level left
Outline: (§4)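 Male Sprague-Dawley rats (225-274 g) fasted 12-18 h and habituated 30 min to the test cage. Test drug or vehicle was given orally 2 h before PCP (5 mg/kg s.c.) or 0.9% NaCl. Horizontal photobeam breaks were counted over 60 min, n=8-13 per group.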

Rattus norvegicus [22] = experiment: Reduction of PCP-induced ambulations in Sprague-Dawley rat at 10 mg/kg, po; type: functional; parameters: scale not given: the % may be the effect or the level left; outline: as §4
Rattus norvegicus [23] = experiment: Inhibition of PCP-induced ambulations in Sprague-Dawley rat after oral administration; type: functional; outline: as §4
[24] = biological target: Metabotropic glutamate receptor 8 (Homo sapiens, UniProt O00222); experiment: Agonist activity at human mGluR8 assessed as effect on cAMP production in RGT cells; type: functional, cell-based; outline: as §2
[25] = AUC (0-24h) in Fischer 344 rat at 10 mg/kg, iv; type: ADME, organism-based; parameters: time < 24 hr, dose 10 mg/kg, route intravenous; settings: plasma
Outline: (§5)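 Male Fischer 344 rats fasted overnight, food returned 4 h post dose, water ad libitum. Doses were in water brought to pH 7 with NaOH, given i.v. (2.5 or 10 mg/kg) or p.o. (10 mg/kg). Nine rats per dose group, three per time point, with blood taken over 0.08–24 h. Plasma measured by LC/MS/MS.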

Rattus norvegicus [26] = experiment: AUC (0-24h) in Fischer 344 rat at 10 mg/kg, po; type: ADME, organism-based, Plasma; parameters: time < 24 hr, dose 10 mg/kg, route oral; settings: rat, in vivo, 24 h; outline: as §5
Rattus norvegicus [27] = experiment: Cmax in Fischer 344 rat at 10 mg/kg, iv; type: ADME, organism-based; parameters: dose 10 mg/kg, route intravenous; settings: in vivo; outline: as §5
Rattus norvegicus [28] = experiment: Cmax in Fischer 344 rat at 10 mg/kg, po; type: ADME, organism-based; parameters: dose 10 mg/kg, route oral; settings: in vivo; outline: as §5
[29] = Tmax in Fischer 344 rat at 10 mg/kg, iv; type: ADME, organism-based; parameters: dose 10 mg/kg, route intravenous; settings: in vivo; outline: as §5
[30] = Tmax in Fischer 344 rat at 10 mg/kg, po; type: ADME, organism-based; parameters: dose 10 mg/kg, route oral; settings: Fischer 344, rat, in vivo; outline: as §5
[31] = Oral bioavailability in Fischer 344 rat at 10 mg/kg, po; type: ADME, organism-based; settings: in vivo; outline: as §5
Rattus norvegicus [32] = experiment: Impairment of rotarod performance in Sprague-Dawley rat at 3 mg/kg, po after 2 hrs; type: functional, organism-based; parameters: dose 3 mg/kg
Outline: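 Fasted Sprague-Dawley rats were trained on a rotorod at 4 rpm over four trials. Rats holding on for 60 s were retested 30 min before dosing, then given oral drug or vehicle. They were tested again 2 h later for up to 60 s. Read-out is mean seconds on the rod, n=8 per group.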

N[C@@]1(C(=O)O)CC[C@H]2[C@H](C(=O)O)[C@H]21
Activity [1]: inactive
Activity [2]: inactive
Activity [3]: inactive
Activity [4]: inactive
Activity [5]: inactive
Activity [6]: inactive
Activity [7]: inactive
Activity [8]: inactive

N[C@@]1(C(=O)O)CO[C@H]2[C@H](C(=O)O)[C@H]21
Activity [1]: inactive
Activity [2]: inactive
Activity [3]: inactive
Activity [4]: inactive
Activity [5]: inactive
Activity [6]: inactive
Activity [7]: inactive
Activity [8]: inactive

N[C@@]1(C(=O)O)CS[C@H]2[C@H](C(=O)O)[C@H]21
Activity [1]: inactive
Activity [2]: inactive
Activity [3]: inactive
Activity [4]: inactive
Activity [5]: inactive
Activity [6]: inactive
Activity [7]: inactive
Activity [8]: inactive

N[C@@]1(C(=O)O)C[S+]([O-])[C@H]2[C@H](C(=O)O)[C@H]21 (stereo in doubt; (+)-11) [listing 1 of 2 here]
EC50 [9]: 1.4 nM
Ki [10]: 0.17 nM
EC50 [11]: 0.089 nM
Cp (Rattus norvegicus [12]): 7495 ng/mL
Cp (Rattus norvegicus [13]): 3244 ng/mL
Cp (Rattus norvegicus [14]): 2895 ng/mL
Cp (Rattus norvegicus [15]): 699 ng/mL
Cp (Rattus norvegicus [16]): 726 ng/mL
Cp (Rattus norvegicus [17]): 311 ng/mL
concentration at 8 h [18]: 202 ng/mL
concentration at 16 h [19]: 34 ng/mL
concentration at 24 h [20]: 3 ng/mL
Activity (Rattus norvegicus [21]): 98%
Activity (Rattus norvegicus [22]): 98%
ED50 (Rattus norvegicus [23]): 2.3 mg/kg
EC50 [24]: 3070 nM
AUC(0-t) at 24 h [25]: 13000 ng·h/mL
AUC (Rattus norvegicus [26]): 13000 ng·h/mL
Cmax (Rattus norvegicus [27]): 29000 ng/mL
Cmax (Rattus norvegicus [28]): 7500 ng/mL
Tmax [29]: 0 h
Tmax [30]: 30 min
bioavailability [31]: 100%

N[C@@]1(C(=O)O)C[S+]([O-])[C@H]2[C@H](C(=O)O)[C@H]21 (stereo in doubt; (+)-11) [listing 2 of 2 here]
Activity (Rattus norvegicus [32]): Active
Activity [1]: inactive
Activity [2]: inactive
Activity [3]: inactive
Activity [4]: inactive
Activity [5]: inactive
Activity [6]: inactive
Activity [7]: inactive
Activity [8]: inactive
